ChEMBL document CHEMBL1641497, “A potent and selective indole N-type calcium channel (Ca(v)2.2) blocker for the treatment of pain” (Bioorg Med Chem Lett, 2011)

What was measured:
[1] = biological target: Cav1.2 (voltage-dependent L-type calcium channel subunit alpha-1C) (Homo sapiens, UniProt Q13936); assay: Blockade of Cav1.2 channel at 10 uM by fluorescent calcium-influx assay
In short: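 Cav1.2 (L-type) channel block measured with a fluorescent calcium-influx FLIPR assay. Results are reported as % inhibition at 10 μM test concentration.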

[2] = biological target: T1, Nuclear receptor subfamily 1 group I member 2 (Homo sapiens, UniProt O75469); assay: Activity at PXR by induction assay
T1 sequence (O75469 whole entry): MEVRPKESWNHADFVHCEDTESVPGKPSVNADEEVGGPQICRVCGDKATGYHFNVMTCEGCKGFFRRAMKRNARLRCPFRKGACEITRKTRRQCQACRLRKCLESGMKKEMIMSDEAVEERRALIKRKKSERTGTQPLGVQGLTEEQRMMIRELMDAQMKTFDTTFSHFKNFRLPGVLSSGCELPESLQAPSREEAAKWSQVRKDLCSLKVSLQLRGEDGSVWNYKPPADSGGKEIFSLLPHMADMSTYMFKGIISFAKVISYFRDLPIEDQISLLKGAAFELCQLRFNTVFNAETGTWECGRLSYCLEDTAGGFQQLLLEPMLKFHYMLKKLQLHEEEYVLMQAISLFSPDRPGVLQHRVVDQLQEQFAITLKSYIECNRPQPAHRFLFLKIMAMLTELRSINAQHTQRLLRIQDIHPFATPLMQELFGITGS

[3] = biological target: T2, Voltage-dependent N-type calcium channel subunit alpha-1B (Homo sapiens, UniProt Q00975); assay: Blockade of Cav2.2 channel by fluorescent calcium-influx assay
In short: (§1)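 […] Cav2.2 channel block measured in vitro with a fluorescent calcium-influx (FLIPR) assay. Results are reported as % inhibition at 10 μM, with an IC50 (μM) for selected compounds.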
Target sequence in this assay (Q00975 whole entry): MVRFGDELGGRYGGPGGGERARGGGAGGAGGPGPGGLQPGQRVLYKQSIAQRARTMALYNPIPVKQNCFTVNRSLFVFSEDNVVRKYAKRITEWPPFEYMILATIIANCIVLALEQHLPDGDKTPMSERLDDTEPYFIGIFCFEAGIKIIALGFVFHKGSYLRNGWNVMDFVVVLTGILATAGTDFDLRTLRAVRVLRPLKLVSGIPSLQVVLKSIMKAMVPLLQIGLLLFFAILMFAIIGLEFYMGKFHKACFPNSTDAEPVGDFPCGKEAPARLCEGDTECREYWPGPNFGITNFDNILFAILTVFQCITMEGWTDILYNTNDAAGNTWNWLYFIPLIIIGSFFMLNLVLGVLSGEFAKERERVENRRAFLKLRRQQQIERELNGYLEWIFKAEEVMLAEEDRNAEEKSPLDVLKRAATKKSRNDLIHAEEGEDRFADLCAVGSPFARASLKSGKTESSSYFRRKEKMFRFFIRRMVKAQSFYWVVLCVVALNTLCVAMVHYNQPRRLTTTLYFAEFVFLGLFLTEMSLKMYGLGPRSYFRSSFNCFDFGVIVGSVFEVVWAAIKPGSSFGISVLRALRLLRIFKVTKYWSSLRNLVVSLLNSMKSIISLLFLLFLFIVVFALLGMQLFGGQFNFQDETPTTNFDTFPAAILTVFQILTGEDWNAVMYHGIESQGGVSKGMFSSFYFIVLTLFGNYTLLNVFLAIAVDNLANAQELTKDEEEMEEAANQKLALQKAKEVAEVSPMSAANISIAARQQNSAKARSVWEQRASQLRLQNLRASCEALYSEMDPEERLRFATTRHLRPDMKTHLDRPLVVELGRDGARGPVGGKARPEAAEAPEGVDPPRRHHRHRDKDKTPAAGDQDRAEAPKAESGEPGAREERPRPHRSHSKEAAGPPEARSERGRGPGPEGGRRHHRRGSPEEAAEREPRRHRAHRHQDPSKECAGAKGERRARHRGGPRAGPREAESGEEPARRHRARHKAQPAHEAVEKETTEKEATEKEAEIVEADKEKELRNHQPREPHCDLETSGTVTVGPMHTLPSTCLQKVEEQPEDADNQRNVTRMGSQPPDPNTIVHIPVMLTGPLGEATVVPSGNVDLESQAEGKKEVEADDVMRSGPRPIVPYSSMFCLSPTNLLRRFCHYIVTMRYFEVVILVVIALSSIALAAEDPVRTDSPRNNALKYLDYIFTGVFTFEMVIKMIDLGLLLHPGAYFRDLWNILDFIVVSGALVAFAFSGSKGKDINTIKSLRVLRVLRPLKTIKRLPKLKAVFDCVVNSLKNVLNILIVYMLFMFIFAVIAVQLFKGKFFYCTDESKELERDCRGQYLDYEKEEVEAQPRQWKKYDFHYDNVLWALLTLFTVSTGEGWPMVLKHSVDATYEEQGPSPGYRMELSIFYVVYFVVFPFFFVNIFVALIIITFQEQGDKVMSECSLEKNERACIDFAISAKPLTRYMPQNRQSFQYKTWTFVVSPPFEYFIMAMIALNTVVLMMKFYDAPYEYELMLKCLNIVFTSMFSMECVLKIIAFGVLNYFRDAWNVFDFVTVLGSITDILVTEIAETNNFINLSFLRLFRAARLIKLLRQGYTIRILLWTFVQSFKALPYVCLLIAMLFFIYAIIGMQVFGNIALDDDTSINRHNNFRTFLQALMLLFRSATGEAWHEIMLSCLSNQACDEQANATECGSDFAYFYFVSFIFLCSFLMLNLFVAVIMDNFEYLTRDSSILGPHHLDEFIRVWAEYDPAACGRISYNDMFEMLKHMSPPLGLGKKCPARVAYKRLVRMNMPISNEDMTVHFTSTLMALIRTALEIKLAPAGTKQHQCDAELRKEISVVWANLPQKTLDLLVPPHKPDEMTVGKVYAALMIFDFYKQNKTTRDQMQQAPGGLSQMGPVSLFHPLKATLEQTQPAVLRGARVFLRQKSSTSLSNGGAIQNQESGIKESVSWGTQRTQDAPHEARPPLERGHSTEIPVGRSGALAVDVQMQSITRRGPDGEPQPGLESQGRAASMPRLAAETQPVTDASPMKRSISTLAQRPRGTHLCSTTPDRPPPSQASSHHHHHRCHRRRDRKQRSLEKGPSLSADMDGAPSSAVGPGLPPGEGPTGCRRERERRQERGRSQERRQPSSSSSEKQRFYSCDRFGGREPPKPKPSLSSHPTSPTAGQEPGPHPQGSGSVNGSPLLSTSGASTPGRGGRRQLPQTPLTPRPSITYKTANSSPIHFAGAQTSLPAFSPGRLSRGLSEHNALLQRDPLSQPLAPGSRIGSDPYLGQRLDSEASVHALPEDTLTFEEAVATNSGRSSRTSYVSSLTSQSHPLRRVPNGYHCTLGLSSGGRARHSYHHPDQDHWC

[4] = biological target: T2, Voltage-dependent N-type calcium channel subunit alpha-1B; assay: Blockade of Cav2.2 channel at 10 uM by fluorescent calcium-influx assay; in short: as §1
Target sequence in this assay (Q00975 whole entry, looked up): as the sequence (Q00975 whole entry) above

[5] = system: hERG (Homo sapiens); assay: Blockade of hERG channel at 10 uM by displacement of MK-0499 binding
[6] = biological target: Nav1.5 (sodium channel protein type 5 subunit alpha) (Homo sapiens, UniProt Q14524); assay: Blockade of Nav1.5 channel at 10 uM by fluorescent […] assay
[7] = Oral bioavailability in rat at 3 mg/kg; assay type: ADME, organism-based; settings: in vivo
In short: (§2)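 Rat PK with 1.0 mg/kg IV and 3.0 mg/kg PO doses, based on plasma analysis. Parameters: Cmax, dose-normalized AUC (μM h kg/mg), plasma clearance (mL/min/kg), Vdss (L/kg), T1/2 (h) and oral bioavailability (%).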

[8] = Metabolic stability in human liver microsomes assessed as compound remaining after 60 mins; assay type: ADME, Microsome; settings: read-out: Stability
In short: (§3)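 Compounds incubated with human or rat liver microsomes for 60 min. Read-out is the percent of parent compound remaining.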

[9] = Metabolic stability in rat liver microsomes assessed as compound remaining after 60 mins; assay type: ADME, Microsome; settings: read-out: Stability; in short: as §3
[10] = system: Rattus norvegicus; assay: Dose normalized AUC in rat at 1 mg/kg, iv and 3 mg/kg, po; assay type: ADME, organism-based; settings: in vivo; in short: as §2
[11] = Plasma clearance in rat at 1 mg/kg, iv and 3 mg/kg, po; assay type: ADME, organism-based; in short: as §2
[12] = Half life in rat at 1 mg/kg, iv and 3 mg/kg, po; assay type: ADME, organism-based; settings: in vivo; in short: as §2

Sequence of Cav1.2 (voltage-dependent L-type calcium channel subunit alpha-1C) (Q13936 whole entry): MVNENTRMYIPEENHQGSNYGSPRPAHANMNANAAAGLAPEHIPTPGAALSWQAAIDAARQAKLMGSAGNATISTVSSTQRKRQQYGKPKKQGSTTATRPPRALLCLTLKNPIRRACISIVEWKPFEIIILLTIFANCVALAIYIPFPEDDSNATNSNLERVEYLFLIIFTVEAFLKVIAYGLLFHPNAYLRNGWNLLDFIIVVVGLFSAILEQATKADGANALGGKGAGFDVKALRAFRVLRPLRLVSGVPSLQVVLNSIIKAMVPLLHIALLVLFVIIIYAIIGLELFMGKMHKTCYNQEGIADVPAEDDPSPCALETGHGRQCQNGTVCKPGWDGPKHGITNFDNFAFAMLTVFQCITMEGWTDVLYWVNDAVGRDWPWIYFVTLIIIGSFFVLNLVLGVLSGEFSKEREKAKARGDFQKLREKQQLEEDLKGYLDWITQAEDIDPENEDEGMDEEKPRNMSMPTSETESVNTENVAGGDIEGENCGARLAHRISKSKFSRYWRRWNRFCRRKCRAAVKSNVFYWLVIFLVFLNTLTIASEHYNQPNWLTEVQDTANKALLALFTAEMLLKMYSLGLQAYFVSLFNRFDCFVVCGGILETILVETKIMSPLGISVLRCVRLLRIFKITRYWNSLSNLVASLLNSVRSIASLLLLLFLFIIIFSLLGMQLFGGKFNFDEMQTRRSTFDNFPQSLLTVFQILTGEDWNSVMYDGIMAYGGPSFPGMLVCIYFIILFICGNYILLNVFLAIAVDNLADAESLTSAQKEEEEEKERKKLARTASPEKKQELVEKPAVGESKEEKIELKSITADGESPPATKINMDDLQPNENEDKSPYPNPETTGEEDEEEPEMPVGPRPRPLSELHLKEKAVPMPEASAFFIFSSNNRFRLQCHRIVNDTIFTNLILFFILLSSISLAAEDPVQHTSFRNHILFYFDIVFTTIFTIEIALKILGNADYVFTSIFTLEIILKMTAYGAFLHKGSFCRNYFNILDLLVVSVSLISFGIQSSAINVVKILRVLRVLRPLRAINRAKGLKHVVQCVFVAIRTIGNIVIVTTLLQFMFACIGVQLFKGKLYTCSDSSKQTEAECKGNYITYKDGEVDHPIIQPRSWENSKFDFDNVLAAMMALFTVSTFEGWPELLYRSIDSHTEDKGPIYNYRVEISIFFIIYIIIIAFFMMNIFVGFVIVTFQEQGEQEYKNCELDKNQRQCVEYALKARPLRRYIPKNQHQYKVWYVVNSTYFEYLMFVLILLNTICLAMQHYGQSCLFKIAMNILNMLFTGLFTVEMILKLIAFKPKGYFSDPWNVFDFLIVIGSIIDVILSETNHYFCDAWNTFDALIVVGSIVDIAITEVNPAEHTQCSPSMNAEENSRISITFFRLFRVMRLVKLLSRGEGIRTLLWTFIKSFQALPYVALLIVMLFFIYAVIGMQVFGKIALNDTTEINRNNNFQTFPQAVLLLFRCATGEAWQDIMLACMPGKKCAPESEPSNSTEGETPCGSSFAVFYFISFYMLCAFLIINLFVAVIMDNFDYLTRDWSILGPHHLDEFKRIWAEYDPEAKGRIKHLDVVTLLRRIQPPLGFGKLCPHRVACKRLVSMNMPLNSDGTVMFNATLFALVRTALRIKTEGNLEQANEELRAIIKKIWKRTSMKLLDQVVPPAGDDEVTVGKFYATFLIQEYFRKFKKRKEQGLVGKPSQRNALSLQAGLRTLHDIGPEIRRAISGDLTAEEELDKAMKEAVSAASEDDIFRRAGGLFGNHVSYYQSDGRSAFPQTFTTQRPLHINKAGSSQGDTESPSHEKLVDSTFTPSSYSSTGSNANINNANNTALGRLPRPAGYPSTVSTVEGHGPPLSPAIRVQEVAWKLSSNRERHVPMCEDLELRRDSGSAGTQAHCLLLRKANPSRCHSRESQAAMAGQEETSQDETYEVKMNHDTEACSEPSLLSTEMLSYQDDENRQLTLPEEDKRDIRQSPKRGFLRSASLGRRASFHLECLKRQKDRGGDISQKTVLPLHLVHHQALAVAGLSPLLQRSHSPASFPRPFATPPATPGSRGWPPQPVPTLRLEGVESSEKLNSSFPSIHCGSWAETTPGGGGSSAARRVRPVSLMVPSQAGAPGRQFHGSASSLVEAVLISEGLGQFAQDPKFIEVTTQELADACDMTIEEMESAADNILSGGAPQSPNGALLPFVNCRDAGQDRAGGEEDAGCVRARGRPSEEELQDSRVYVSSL

SMILES	inhibition at 10 µM [1] [%]	EC50 [2] [nM]	IC50 [3] [nM]	inhibition [4] [%]	also measured
CC(C)(C)NC(=O)Cn1c(C(=O)NC(C)(C)C)cc2cc(C(C)(C)C(=O)NC(C)(C)C)ccc21	24	6640	–	–	–
Cc1cc(C)cc(-c2cc3cc(C(C)(C)C(=O)NC4CC4)ccc3n2CC(C)O)c1 (stereo not given)	–	–	1150	89	–
Cc1cc(C)cc(-c2cc3cc(C(C)(C)C(=O)NC(C)(C)C)ccc3n2Cc2c(C)noc2C)c1	–	–	540	99	inhibition at 10 µM [5]: 65%
Cc1cc(C)cc(-c2cc3cc(C(C)(C)C(=O)NC(C)(C)C)ccc3n2CC(=O)NC(C)(C)C)c1	78	> 30000	190	98	inhibition at 10 µM [5]: 33%
Cc1cc(C)cc(-c2cc3cc(C(C)(C)C(=O)NCC(F)(F)F)ccc3n2CC(C)O)c1 (stereo not given)	–	–	1170	91	–
COCCn1c(-c2cc(C)cc(C)c2)cc2cc(C(C)(C)C(=O)NC(C)(C)C)ccc21	70	–	520	99	–
COC(=O)C(C)(C)c1ccc2c(c1)cc(-c1cc(C)cc(C)c1)n2CC(C)O (stereo not given)	64	–	–	70	–
CC(C)(C)NC(=O)Cn1c(-c2cc(F)cc(C(F)(F)F)c2)cc2cc(C(C)(C)C(=O)NC(C)(C)C)ccc21	88	> 30000	–	–	–
CCOC(=O)C(C)(C)c1ccc2c(c1)c([C@H](C)CO)c(-c1cc(C)cc(C)c1)n2C(=O)OC(C)(C)C	40	–	600	–	inhibition at 10 µM [6]: 25%
Cc1cc(C)cc(-c2cc3cc(OC(F)(F)F)ccc3n2CC(C)O)c1 (stereo not given)	43	–	–	36	–
CC(C)(C)NC(=O)Cn1c(-c2ccccc2OC(F)(F)F)cc2cc(C(C)(C)C(=O)NC(C)(C)C)ccc21	79	> 30000	–	–	bioavailability [7]: 38%; remaining at 1 h [8]: 0.04%; remaining at 1 h [9]: 2.5%; AUC [10]: 0.57 µM·kg·h/mg; clearance [11]: 21 mL/min/kg; half-life [12]: 2.68 h
Cc1cc(C)cc(-c2cc3cc(C(C)(C)C(=O)NC(C)(C)C)ccc3n2CC(=O)OC(C)(C)C)c1	48	–	660	91	inhibition at 10 µM [5]: 60%
Cc1cc(C)cc(-c2cc3cc(C(C)(C)C(=O)N(C)C)ccc3n2CC(C)O)c1 (stereo not given)	52	–	870	89	–
CC(C)(C)NC(=O)Cn1c(-c2cc(C(F)(F)F)cc(C(F)(F)F)c2)cc2cc(C(C)(C)C(=O)NC(C)(C)C)ccc21	61	10800	–	–	–
CC(C)(C)NC(=O)Cn1c(-c2cccc(OC(F)(F)F)c2)cc2cc(C(C)(C)C(=O)NC(C)(C)C)ccc21	93	> 30000	–	–	bioavailability [7]: 26%; remaining at 1 h [8]: 0.82%; remaining at 1 h [9]: 22%; AUC [10]: 0.83 µM·kg·h/mg; clearance [11]: 11 mL/min/kg; half-life [12]: 2.27 h
Cc1cc(C)cc(-c2cc3cc(C(C)(C)C(=O)NC(C)(C)C)ccc3n2Cc2ccc(Cl)cc2)c1	–	–	–	36	–
Cc1cc(C)cc(-c2cc3cc(C(C)(C)C(=O)NC(C)(C)C)ccc3[nH]2)c1	–	–	–	78	–
CCCN[C@@H](C)c1c(-c2cc(C)cc(C)c2)[nH]c2ccc(C(C)(C)C(=O)N3C4CCC3CC4)cc12	62	–	880	–	inhibition at 10 µM [6]: 44%
CC(C)(C)NC(=O)Cn1c(-c2ccc(F)cc2)cc2cc(C(C)(C)C(=O)NC(C)(C)C)ccc21	82	> 30000	–	–	–
CC(C)(C)NC(=O)C(c1ccccn1)n1ccc2cc(C(C)(C)C(=O)NC(C)(C)C)ccc21 (stereo not given)	64	600	–	–	–
COc1ccccc1-c1cc2cc(C(C)(C)C(=O)NC(C)(C)C)ccc2n1CC(=O)NC(C)(C)C	60	740	–	–	–
Cc1cc(C)cc(-c2cc3cc(C(C)(C)C(=O)NC(C)(C)C)ccc3n2C(=O)OC(C)(C)C)c1	–	–	–	59	–
CC(C)(C)NC(=O)Cn1c(C(C)(C)C)cc2cc(C(C)(C)C(=O)NC(C)(C)C)ccc21	47	570	–	–	–
CC(C)(C)NC(=O)Cn1c(-c2ccccc2)cc2cc(C(C)(C)C(=O)NC(C)(C)C)ccc21	79	1810	–	–	–
Cc1cc(C)cc(-c2cc3cc(C(C)(C)CO)ccc3n2CC(C)O)c1 (stereo not given)	32	–	–	44	–
Cc1cc(C)cc(-c2cc3cc(C(=O)NC(C)(C)C)ccc3n2CC(C)O)c1 (stereo not given)	90	–	680	97	inhibition at 10 µM [5]: 64%
CC(C)(C)NC(=O)Cn1c(-c2ccc(F)cc2F)cc2cc(C(C)(C)C(=O)NC(C)(C)C)ccc21	93	940	–	–	–
